# Screening data from PubChem.
# UHRF1 MBD2 ctr: UHRF1 methyl-DNA binding inhibition. Q96T88. UHRF1 binding to methylated oligo, TR-FRET. inhibition, % at 4.4 µM. 370,000 compounds, 0.75% hits; in the data active = inhibition above about 21%;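 note: UHRF1 SRA domain binding a hemimethylated CpG hairpin DNA probe; 0% = median of test compound wells and 100% = reference inhibitor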
# TDP2 absorb: TDP2 (human) inhibition, absorbance primary screen; inhibition, % at 12.8 µM; AID 720702; 370,000 compounds, 0.34% hits; O95551; recombinant TDP2, T5PNP hydrolysis, p-nitrophenol absorbance 415 nm;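 active = inhibition above the mean of all tested compounds plus 3 SD, set per campaign, cut at about 25% in these data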;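 note: 0% = DMSO with enzyme and 100% = buffer with substrate but no TDP2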
#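 System – recombinant human TDP2 · Quantity – TDP2 enzyme at 120 nM final · Doses – single concentration, 12.8 µM nominal, with 1% DMSO · Incubation – 2 h at 37 °C · Measured by – epi absorbance of p-nitrophenol freed from T5PNP by hydrolysis · Read-out – % inhibition relative to enzyme-containing and enzyme-free wells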
# MBD2 DNA inh: MBD2-methylated oligo binding inhibition; Q9UBB5; TR-FRET, MBD2 binding to methylated oligonucleotide; inhibition, % at 4.4 µM; 370,000 compounds, 0.31% hits; in the data active = inhibition above about 13%
# LEDGF integ inh: blocks HIV-1 LEDGF/p75-dependent DNA integration. TR-FRET IN-LEDGF/p75 DNA integration, Eu/Cy5. inhibition, % at 3.7 µM. 370,000 compounds, 0.64% hits. AID 743269;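 active = inhibition above the screen-wide mean plus 3 SD, cut at about 13% in these data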;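 note: signal is the Cy5 over europium emission ratio at 671 and 618 nm; 0% = plate median of compound wells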
# ARFGAP1 inh: inhibitors of rat ARFGAP1; Q62848; Arfgap1-stimulated ARF1 GTP hydrolysis, GDP FP detection; inhibition, % at 16.5 µM; 360,000 compounds, 0.26% hits; AID 651572;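 active = inhibition above a per-plate limit, mean inhibition of low control wells plus 3 SD, cut at about 25% in these data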;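 note: 0% = DMSO wells with enzyme and 100% = wells lacking Arfgap1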
# Target sequence (Q62848 1-136 limits assumed): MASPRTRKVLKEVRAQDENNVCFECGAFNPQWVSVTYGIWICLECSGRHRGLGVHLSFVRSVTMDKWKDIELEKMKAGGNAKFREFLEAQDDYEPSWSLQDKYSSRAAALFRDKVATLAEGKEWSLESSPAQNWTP
#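 Material: rat Arfgap1 catalytic domain, aa 1-136; also added: human ARF1(Δ1-17)-GTP substrate; compound dosing: one concentration, 16.5 µM, DMSO 1.26%; incubation: GTP hydrolysis reaction 2 h at 25 °C; measured by: Tracer-displacement fluorescence polarization with EDTA stop, 620/688 nm; evaluation: % inhibition from polarization; repeats: one replicate per compound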
# ASAP1 inh: inhibitors of human ASAP1 ArfGAP activity; AID 624377; 360,000 compounds, 0.19% hits; ASAP1-stimulated ARF1 GTP hydrolysis, GDP FP detection; inhibition, % at 16.5 µM; in the data active = inhibition above about 25%;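 note: 0% = vehicle with enzyme and substrate and 100% = no enzyme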
# Target sequence (Q9ULH1 325-724 limits assumed): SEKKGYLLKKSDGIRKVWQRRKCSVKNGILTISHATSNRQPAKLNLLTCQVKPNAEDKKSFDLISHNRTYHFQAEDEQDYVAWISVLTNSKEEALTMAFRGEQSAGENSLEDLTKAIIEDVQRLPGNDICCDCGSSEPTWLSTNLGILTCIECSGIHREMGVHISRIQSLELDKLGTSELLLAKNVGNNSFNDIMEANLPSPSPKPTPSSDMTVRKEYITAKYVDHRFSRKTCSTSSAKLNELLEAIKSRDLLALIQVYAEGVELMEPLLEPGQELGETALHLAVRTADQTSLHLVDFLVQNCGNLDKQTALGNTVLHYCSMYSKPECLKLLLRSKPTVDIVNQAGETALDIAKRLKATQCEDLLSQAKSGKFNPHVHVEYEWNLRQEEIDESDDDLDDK
# IN multimer up: HIV-1 integrase multimerization activation, counter-screen | shares compounds with LEDGF integ inh | TR-FRET HIV-1 integrase multimerization, biochemical | activation, % at 7.7 µM | 2,000 compounds, 17% hits | AID 1053131; in the data active = activation above about 8.9%
# TR-FRET interf: optically interferes with TR-FRET readout in LEDGF counter-screen | inhibition, % at 7.7 µM | TR-FRET optical interference counterscreen, HIV-1 IN multimerization | 2,000 tested, under 10 active | shares compounds with LEDGF integ inh;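 active = inhibition above the mean over all tested compounds plus 3 SD, which no compound reached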;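 note: 0% = integrase with antibodies and DMSO and 100% = antibodies without integrase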
# IN-LEDGF confirm: confirmation of HIV-1 LEDGF/p75-dependent integration inhibitors; shares compounds with LEDGF integ inh; TR-FRET LEDGF/p75-dependent HIV-1 integration, biochemical; inhibition, % at 3.7 µM; 2,000 compounds, 36% hits; AID 1053136; in the data active = inhibition above about 14%
# Active calls of the source: *; · = no result given. This is a sample that favours compounds with a hit; in the whole collection about 2% have one here.
SMILES,UHRF1 MBD2 ctr,TDP2 absorb,MBD2 DNA inh,LEDGF integ inh,ARFGAP1 inh,ASAP1 inh,IN multimer up,TR-FRET interf,IN-LEDGF confirm
CC1=C(n2nnc([N+](=O)[O-])n2)C(c2cccnc2)C(C#N)=C(N)O1 (centres undefined),2,13,-2,30*,6,-4,2,-9,-2
COCCn1nnnc1C(c1ccccc1OC)N1CCc2ccccc2C1 (centres undefined),-1,7,-3,33*,-7,-3,1,-6,-4
CCCCCCCCN1C(=O)[C@H](CC(=O)NCc2cccc3ccccc23)C[C@@]2(C(=O)OCC)CCC=C12,0,-5,-1,0,3,-14,·,·,·
COC(=O)C1CN(Cc2ccc(Cl)cc2)CCS(=O)(=O)N1Cc1cn(Cc2ccc(F)cc2)nn1 (centres undefined),10,11,0,2,·,·,·,·,·
Brc1cnc2nc(SC/C=C/c3ccccc3)[nH]c2c1,1,-3,0,37*,4,7,6,-29,4
CC(C)c1ccccc1NC(=O)CN1C(=O)c2ccccc2C1=O,1,-8,-5,73*,6,4,-2,9,2
O=C(CN1CCN(c2ccc(Cl)cc2)CC1)Nc1cccc(F)c1,-1,-6,-3,32*,11,11,0,-1,-4
COc1cc(/C=C2/C(=O)N(c3ccc(C(=O)O)cc3)N=C2C)cc(OC)c1O,2,21,-8,1,4,7,·,·,·
CC(=C/C(=O)O)/C=C/c1ccc(Cl)o1,32*,-3,8,13*,-12,-12,5,-27,54*
COC(=O)[C@]12C[C@H](CC(=O)NCC3CCCCC3)C(=O)N(CCC3=CCCCC3)C1=C[C@H](C1CCCC1)O[C@@H]2C,-3,-6,-2,-3,·,·,·,·,·
CC(=O)Nc1ccc(OCc2cn(CC(=O)c3ccc(O)cc3)nn2)cc1,17,6,9,15*,6,-8,7,-34,8
CCCCn1c(NC(=O)c2ccco2)c(S(=O)(=O)c2ccc(C)cc2)c2nc3ccccc3nc21,-5,21,-13,10,-6,-5,·,·,·
CCCCNC(=O)C[C@@H]1C(=O)N(Cc2ccc(OC)cc2)C2=CCN(C(=O)OC(C)(C)C)C[C@]21C(=O)OCC,0,-6,-1,0,·,·,·,·,·
Cc1ccc(C)c(NNC(N)=S)c1,0,6,-2,-2,-10,-4,·,·,·
COc1cc(/C=C2/SC(=S)N(CC(=O)O)C2=O)ccc1OC(=O)c1cccs1,-2,5,-3,2,-12,19,·,·,·
Oc1cc(O)c(CN2CCOCC2)cc1CN1CCOCC1,4,0,-1,7,1,8,·,·,·
C=Cc1ccc(C(=O)N(Cc2ccc(F)cc2)C(C(=O)N(C)C2CCCC2)c2ccc(OC)c(OC)c2)cc1 (centres undefined),2,-3,3,-5,·,·,·,·,·
O=C(CCc1ccccc1)N[C@H]1[C@H](OC(=O)c2ccco2)CCC[C@@]12C(=O)N(Cc1ccccc1)c1ccccc12,-4,11,1,5,·,·,·,·,·
CCCNC(=O)c1cc(C2CCCN(S(=O)(=O)c3cccc4cccnc34)C2)on1 (centres undefined),-1,-7,1,37*,9,19,-4,15,1
O=C(O)C(Cc1c[nH]c2ccccc12)NS(=O)(=O)c1ccc2ccccc2c1 (centres undefined),0,-4,-2,-1,2,14,·,·,·
CN(C)CCNC(=O)c1cccc(-c2cccc3nncn23)c1,-1,-4,-7,55*,8,-2,-1,4,1
COC1=C[C@H](C(=O)NCc2ccc(Cl)cc2)C(C)C(c2ccccc2)CC1=O (some centres undefined),0,-1,-4,-2,·,·,·,·,·
CCC(C)[C@H](NC(=O)C1COC(O)([C@H](Cc2ccccc2)NC(=O)[C@@H](NC(=O)OCc2ccccc2)C(C)C)CN1C)C(=O)N[C@H](C(=O)OC)C(C)C (some centres undefined),1,5,2,1,·,·,·,·,·
CC(C)(C)OC(=O)N1Cc2ccccc2C[C@H]1C(=O)NC1CCCC1,-1,-2,1,53*,0,-3,0,0,-2
C#CCN1C(=O)C(O)(CC(=O)c2cccc(OC)c2)c2ccccc21 (centres undefined),2,8,-4,2,0,-12,·,·,·
SMILES,UHRF1 MBD2 ctr,TDP2 absorb,MBD2 DNA inh,LEDGF integ inh,ARFGAP1 inh,ASAP1 inh,IN multimer up,TR-FRET interf,IN-LEDGF confirm
COCc1cc(N2CCN(C(=O)OC(C)(C)C)C[C@@H]2C)ccc1N1CC[C@H](O)C1,-5,2,-7,17*,-9,-5,4,-18,2
CCOc1ccc(C(=O)CCC(=O)NCC(=O)Nc2ccc(F)c(F)c2F)cc1,0,5,-1,-5,10,-6,·,·,·
O=C(NCCN1CCC(Cc2ccccc2)CC1)C1CCCN(S(=O)(=O)c2ccc(Br)s2)C1 (centres undefined),0,4,-6,0,·,·,·,·,·
COC(=O)c1ccc(NC(=S)N2CCN(Cc3ccccc3OC)CC2)cc1,0,-6,6,-2,11,17,·,·,·
COc1cccc(CCNC(=O)CCc2nc(-c3ccccc3F)no2)c1,1,-4,-4,0,·,·,·,·,·
O=P(O)(O)COc1ccccc1P(=O)(c1ccccc1)c1ccccc1,0,7,-3,19*,0,4,-2,13,0
COc1cccc(OC)c1C(=O)N1CC(C)OC(C)C1 (centres undefined),-1,11,-3,-2,15,6,·,·,·
Cc1[nH]n(-c2ccccc2)c(=O)c1C(c1cccc([N+](=O)[O-])c1)c1c(C)[nH]n(-c2ccccc2)c1=O,16,90*,-4,27*,5,0,2,-10,3
CNc1ccc(Br)cc(C(=O)/C=C/c2ccc(OC)cc2OC)c1=O,-1,7,-1,13*,-1,4,4,-13,12
O=C(c1cc(-c2cccc(O)c2)on1)N1CCCCCC1,-1,7,2,47*,-9,-4,0,1,-3
Cc1ccc(/C=C2\SC(=S)N(C3CCS(=O)(=O)C3)C2=O)o1 (centres undefined),17,-3,-4,24*,9,-4,1,-7,6
Cc1ccccc1N(C)C(=O)CN1CCN(c2nc(-c3ccccc3)cs2)CC1,-1,7,1,-2,·,·,·,·,·
O=C(O)CCCC(=O)Nc1ccc(N2CCCC2)cc1,21*,2,-2,14*,2,7,12*,-62,13
